{
  "source": "ChEMBL document CHEMBL3745688",
  "about": "“Discovery of novel hybrids of diaryl-1,2,4-triazoles and caffeic acid as dual inhibitors of cyclooxygenase-2 and 5-lipoxygenase for cancer therapy” (Eur J Med Chem, 2016)",
  "data": [
    {"molecular_target": "T1, Prostaglandin G/H synthase 2 (Rattus norvegicus, UniProt P35355)", "T1 sequence (P35355 whole entry)": "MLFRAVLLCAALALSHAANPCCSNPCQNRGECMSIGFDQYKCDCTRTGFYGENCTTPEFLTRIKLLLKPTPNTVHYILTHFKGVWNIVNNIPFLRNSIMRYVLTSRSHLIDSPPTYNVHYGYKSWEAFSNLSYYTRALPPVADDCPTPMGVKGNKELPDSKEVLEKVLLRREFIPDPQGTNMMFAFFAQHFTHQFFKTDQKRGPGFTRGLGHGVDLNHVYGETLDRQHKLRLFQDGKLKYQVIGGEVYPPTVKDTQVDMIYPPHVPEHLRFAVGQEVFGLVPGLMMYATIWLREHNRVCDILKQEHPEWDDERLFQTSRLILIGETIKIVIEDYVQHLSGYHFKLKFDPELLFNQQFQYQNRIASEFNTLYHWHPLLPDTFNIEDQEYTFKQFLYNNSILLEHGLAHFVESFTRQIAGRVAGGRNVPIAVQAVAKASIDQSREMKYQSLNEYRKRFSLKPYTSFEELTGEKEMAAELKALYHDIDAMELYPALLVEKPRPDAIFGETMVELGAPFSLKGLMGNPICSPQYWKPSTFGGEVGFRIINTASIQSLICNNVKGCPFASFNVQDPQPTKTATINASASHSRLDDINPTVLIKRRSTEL", "test": "Inhibition of COX2 in rat abdominal macrophages assessed as PGE2 production pretreated for 30 mins followed by addition of 10 uM arachidonic acid as substrate for 20 mins by EIA", "settings": "not given", "units": {"IC50": "µM"}, "values": [
      {"molecule": "COc1cc(/C=C/C(=O)OCCSc2nc(-c3ccc(S(C)(=O)=O)cc3)n(-c3ccc(Br)cc3)n2)ccc1OC(C)=O", "IC50": 0.29},
      {"molecule": "CC(=O)Oc1ccc(/C=C/C(=O)OCCCSc2nc(-c3ccc(S(C)(=O)=O)cc3)n(-c3ccc(Br)cc3)n2)cc1OC(C)=O", "IC50": 0.29},
      {"molecule": "COc1cc(/C=C/C(=O)OCCSc2nc(-c3ccc(S(C)(=O)=O)cc3)n(-c3ccc(F)cc3)n2)ccc1OC(C)=O", "IC50": 0.24},
      {"molecule": "COc1cc(/C=C/C(=O)OCCSc2nc(-c3ccc(S(C)(=O)=O)cc3)n(-c3ccc(C)cc3)n2)ccc1OC(C)=O", "IC50": 0.87},
      {"molecule": "CC(=O)Oc1ccc(/C=C/C(=O)OCCSc2nc(-c3ccc(S(N)(=O)=O)cc3)n(-c3ccc(Br)cc3)n2)cc1OC(C)=O", "IC50": 0.31},
      {"molecule": "COc1cc(/C=C/C(=O)OCCSc2nc(-c3ccc(S(C)(=O)=O)cc3)n(-c3ccc(C(F)(F)F)cc3)n2)ccc1OC(C)=O", "IC50": 0.23},
      {"molecule": "CS(=O)(=O)c1ccc(-c2nc(SCCOC(=O)/C=C/c3ccc(O)c(O)c3)nn2-c2ccccc2)cc1", "IC50": 0.67}
    ]},
    {"test_system": "not listed separately", "test": "Antiproliferative activity against mouse B16F10 cells after 72 hrs by MTT assay", "type": "functional, cell-based", "settings": "B16-F10, 72 h", "in_short": "(§1)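 Cells seeded at 5×10^4/well, grown 24 h at 37 °C in 5% CO₂, then exposed to compounds dissolved in DMSO at a range of concentrations for 72 h. MTT (5 mg/mL in PBS) added for 4 h, then OD read at 570 nm. IC50 taken from dose-response curves, mean ± S.D. of three independent experiments.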", "units": {"IC50": "µM"}, "values": [
      {"molecule": "COc1cc(/C=C/C(=O)OCCSc2nc(-c3ccc(S(C)(=O)=O)cc3)n(-c3ccc(Br)cc3)n2)ccc1OC(C)=O", "IC50": 12.4},
      {"molecule": "CC(=O)Oc1ccc(/C=C/C(=O)OCCCSc2nc(-c3ccc(S(C)(=O)=O)cc3)n(-c3ccc(Br)cc3)n2)cc1OC(C)=O", "IC50": 12.8},
      {"molecule": "COc1cc(/C=C/C(=O)OCCSc2nc(-c3ccc(S(C)(=O)=O)cc3)n(-c3ccc(F)cc3)n2)ccc1OC(C)=O", "IC50": 11.2},
      {"molecule": "COc1cc(/C=C/C(=O)OCCSc2nc(-c3ccc(S(C)(=O)=O)cc3)n(-c3ccc(C)cc3)n2)ccc1OC(C)=O", "IC50": 15.3},
      {"molecule": "COc1cc(/C=C/C(=O)OCCSc2nc(-c3ccc(S(C)(=O)=O)cc3)n(-c3ccc(C(F)(F)F)cc3)n2)ccc1OC(C)=O", "IC50": 10.5},
      {"molecule": "CS(=O)(=O)c1ccc(-c2nc(SCCOC(=O)/C=C/c3ccc(O)c(O)c3)nn2-c2ccccc2)cc1", "IC50": 15}
    ]},
    {"molecular_target": "T2, Polyunsaturated fatty acid 5-lipoxygenase (Rattus norvegicus, UniProt P12527)", "T2 sequence (P12527 whole entry)": "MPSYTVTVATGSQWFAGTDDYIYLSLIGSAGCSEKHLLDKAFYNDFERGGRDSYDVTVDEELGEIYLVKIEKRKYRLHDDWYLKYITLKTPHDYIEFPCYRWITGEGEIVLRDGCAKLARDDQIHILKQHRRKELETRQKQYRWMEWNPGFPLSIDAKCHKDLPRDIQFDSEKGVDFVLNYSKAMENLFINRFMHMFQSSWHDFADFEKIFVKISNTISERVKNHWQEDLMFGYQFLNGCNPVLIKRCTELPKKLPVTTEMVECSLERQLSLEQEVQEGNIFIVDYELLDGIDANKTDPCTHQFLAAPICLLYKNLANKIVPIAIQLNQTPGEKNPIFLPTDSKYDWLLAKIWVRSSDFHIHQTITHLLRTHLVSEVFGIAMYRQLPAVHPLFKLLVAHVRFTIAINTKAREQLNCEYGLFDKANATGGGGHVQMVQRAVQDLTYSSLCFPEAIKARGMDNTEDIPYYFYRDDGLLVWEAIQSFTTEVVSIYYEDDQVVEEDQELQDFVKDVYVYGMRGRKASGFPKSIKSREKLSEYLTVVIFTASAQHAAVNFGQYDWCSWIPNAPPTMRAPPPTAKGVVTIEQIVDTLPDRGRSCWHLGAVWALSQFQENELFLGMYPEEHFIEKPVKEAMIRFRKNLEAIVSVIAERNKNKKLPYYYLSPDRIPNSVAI", "test": "Inhibition of 5-LOX in Sprague-Dawley rat leukocytes assessed as A23187 stimulated LTB4 production pretreated for 30 mins followed by addition of A23187 for 30 mins by EIA", "type": "cell-based", "settings": "not given", "in_short": "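Rat peritoneal leukocytes collected from Sprague-Dawley rats primed i.p. with 0.2% glycogen (20 mL/kg). Cells in Hanks solution plated at 1.0×10^6/well and held 10 min at 37 °C. Pretreated 30 min with L-cysteine (10 mM), indomethacin (1 mg/L) and compound or DMSO. A23187 added for 30 min. LTB4 in the clarified supernatant measured by EIA; % inhibition from OD; IC50 by Bliss method.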", "units": {"IC50": "µM"}, "values": [
      {"molecule": "COc1cc(/C=C/C(=O)OCCSc2nc(-c3ccc(S(C)(=O)=O)cc3)n(-c3ccc(Br)cc3)n2)ccc1OC(C)=O", "IC50": 0.94},
      {"molecule": "CC(=O)Oc1ccc(/C=C/C(=O)OCCCSc2nc(-c3ccc(S(C)(=O)=O)cc3)n(-c3ccc(Br)cc3)n2)cc1OC(C)=O", "IC50": 0.99},
      {"molecule": "COc1cc(/C=C/C(=O)OCCSc2nc(-c3ccc(S(C)(=O)=O)cc3)n(-c3ccc(F)cc3)n2)ccc1OC(C)=O", "IC50": 0.92},
      {"molecule": "COc1cc(/C=C/C(=O)OCCSc2nc(-c3ccc(S(C)(=O)=O)cc3)n(-c3ccc(C)cc3)n2)ccc1OC(C)=O", "IC50": 0.98},
      {"molecule": "CC(=O)Oc1ccc(/C=C/C(=O)OCCSc2nc(-c3ccc(S(N)(=O)=O)cc3)n(-c3ccc(Br)cc3)n2)cc1OC(C)=O", "IC50": 1.05},
      {"molecule": "COc1cc(/C=C/C(=O)OCCSc2nc(-c3ccc(S(C)(=O)=O)cc3)n(-c3ccc(C(F)(F)F)cc3)n2)ccc1OC(C)=O", "IC50": 0.92},
      {"molecule": "CS(=O)(=O)c1ccc(-c2nc(SCCOC(=O)/C=C/c3ccc(O)c(O)c3)nn2-c2ccccc2)cc1", "IC50": 0.85}
    ]},
    {"test_system": "A549", "test": "Antiproliferative activity against human A549 cells after 72 hrs by MTT assay", "type": "functional, cell-based", "settings": "A549, 72 h", "in_short": "as §1", "units": {"IC50": "µM"}, "values": [
      {"molecule": "COc1cc(/C=C/C(=O)OCCSc2nc(-c3ccc(S(C)(=O)=O)cc3)n(-c3ccc(Br)cc3)n2)ccc1OC(C)=O", "IC50": 11.1},
      {"molecule": "CC(=O)Oc1ccc(/C=C/C(=O)OCCCSc2nc(-c3ccc(S(C)(=O)=O)cc3)n(-c3ccc(Br)cc3)n2)cc1OC(C)=O", "IC50": 12.9},
      {"molecule": "COc1cc(/C=C/C(=O)OCCSc2nc(-c3ccc(S(C)(=O)=O)cc3)n(-c3ccc(F)cc3)n2)ccc1OC(C)=O", "IC50": 9.61},
      {"molecule": "COc1cc(/C=C/C(=O)OCCSc2nc(-c3ccc(S(C)(=O)=O)cc3)n(-c3ccc(C)cc3)n2)ccc1OC(C)=O", "IC50": 15},
      {"molecule": "COc1cc(/C=C/C(=O)OCCSc2nc(-c3ccc(S(C)(=O)=O)cc3)n(-c3ccc(C(F)(F)F)cc3)n2)ccc1OC(C)=O", "IC50": 9.65},
      {"molecule": "CS(=O)(=O)c1ccc(-c2nc(SCCOC(=O)/C=C/c3ccc(O)c(O)c3)nn2-c2ccccc2)cc1", "IC50": 13.8}
    ]},
    {"test_system": "not listed separately", "test": "Antiproliferative activity against human PC3 cells after 72 hrs by MTT assay", "type": "functional, cell-based", "settings": "PC-3, 72 h", "in_short": "as §1", "units": {"IC50": "µM"}, "values": [
      {"molecule": "COc1cc(/C=C/C(=O)OCCSc2nc(-c3ccc(S(C)(=O)=O)cc3)n(-c3ccc(Br)cc3)n2)ccc1OC(C)=O", "IC50": 13.1},
      {"molecule": "CC(=O)Oc1ccc(/C=C/C(=O)OCCCSc2nc(-c3ccc(S(C)(=O)=O)cc3)n(-c3ccc(Br)cc3)n2)cc1OC(C)=O", "IC50": 14.9},
      {"molecule": "COc1cc(/C=C/C(=O)OCCSc2nc(-c3ccc(S(C)(=O)=O)cc3)n(-c3ccc(F)cc3)n2)ccc1OC(C)=O", "IC50": 12.8},
      {"molecule": "COc1cc(/C=C/C(=O)OCCSc2nc(-c3ccc(S(C)(=O)=O)cc3)n(-c3ccc(C)cc3)n2)ccc1OC(C)=O", "IC50": 15.5},
      {"molecule": "COc1cc(/C=C/C(=O)OCCSc2nc(-c3ccc(S(C)(=O)=O)cc3)n(-c3ccc(C(F)(F)F)cc3)n2)ccc1OC(C)=O", "IC50": 9.81},
      {"molecule": "CS(=O)(=O)c1ccc(-c2nc(SCCOC(=O)/C=C/c3ccc(O)c(O)c3)nn2-c2ccccc2)cc1", "IC50": 14.6}
    ]},
    {"test_system": "not listed separately", "test": "Antiproliferative activity against human Caco2 cells after 72 hrs by MTT assay", "type": "functional, cell-based", "settings": "Caco-2, 72 h", "in_short": "as §1", "units": {"IC50": "µM"}, "values": [
      {"molecule": "COc1cc(/C=C/C(=O)OCCSc2nc(-c3ccc(S(C)(=O)=O)cc3)n(-c3ccc(Br)cc3)n2)ccc1OC(C)=O", "IC50": 12.1},
      {"molecule": "CC(=O)Oc1ccc(/C=C/C(=O)OCCCSc2nc(-c3ccc(S(C)(=O)=O)cc3)n(-c3ccc(Br)cc3)n2)cc1OC(C)=O", "IC50": 11.7},
      {"molecule": "COc1cc(/C=C/C(=O)OCCSc2nc(-c3ccc(S(C)(=O)=O)cc3)n(-c3ccc(F)cc3)n2)ccc1OC(C)=O", "IC50": 10.8},
      {"molecule": "COc1cc(/C=C/C(=O)OCCSc2nc(-c3ccc(S(C)(=O)=O)cc3)n(-c3ccc(C)cc3)n2)ccc1OC(C)=O", "IC50": 14.1},
      {"molecule": "COc1cc(/C=C/C(=O)OCCSc2nc(-c3ccc(S(C)(=O)=O)cc3)n(-c3ccc(C(F)(F)F)cc3)n2)ccc1OC(C)=O", "IC50": 10.8},
      {"molecule": "CS(=O)(=O)c1ccc(-c2nc(SCCOC(=O)/C=C/c3ccc(O)c(O)c3)nn2-c2ccccc2)cc1", "IC50": 14.8}
    ]}
  ]
}
